We go through 3 compounds from ChEMBL document CHEMBL1155280, “New arylthioindoles and related bioisosteres at the sulfur bridging group. 4. Synthesis, tubulin polymerization, cell growth inhibition, and molecular modeling studies” (J Med Chem, 2009).

Each structure is given as a SMILES string. The source made the active and inactive calls. No cut-off for these calls is given here.

Data set [1] can be described thus: Inhibition of tubulin polymerization after 20 mins by spectrophotometry. The essentials: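 Tubulin 10 μM in 0.8 M monosodium glutamate, pH 6.6, preincubated 15 min at 30 °C with varying drug, chilled on ice. GTP added to 0.4 mM, turbidity at 350 nm followed 20 min at 30 °C. Extent of assembly measured; IC50 ± SD.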
Data set [2] deals with Saccharomyces cerevisiae. The data set is described as follows: Toxicity in Saccharomyces cerevisiae assessed as growth inhibition at first dilution at 20 uM after 3 days. The class given is organism-based. To be noted: in vivo, 72 h. The essentials:
(§1)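 S. cerevisiae BY4741 grown at 28 °C in minimal SD medium with 2% glucose. Exponential culture (5 × 10^6 cells/mL) exposed 18 h at 28 °C to compound at 20 μM, washed, resuspended in SD, serially diluted 10-fold, incubated overnight. Spotted onto YPD plates; growth scored by dilution reached after 3 days at 28 °C.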

For data set [3], the system named is Saccharomyces cerevisiae. Kind of data set: Toxicity in Saccharomyces cerevisiae assessed as growth inhibition at second dilution at 20 uM after 3 days. The class given is organism-based. To be noted: in vivo, 72 h. The essentials: as §1
For data set [4], the system named is MCF7. The data set is described as follows: Growth inhibition of human MCF7 cells after 48 hrs by sulforhodamine B assay. The class given is functional, cell-based. To be noted: MCF7, 48 h. (Sulforhodamine B stains cellular protein and so reports cell mass.)
The subject of data set [5] is HEK293. Kind of data set: Cytotoxicity against HEK293 cells at 10 to 200 nM by MTT assay. The class given is cell-based. To be noted: human, hek293, 0.2 µM; TDE = time-dependent effect. The essentials:
(§2)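 MTT assay. Seeded 10^5 cells/well, compound added after 24 h at 10, 30, 50, 100, 150, 200 nM for 24 or 48 h. MTT 1 mg/mL, 2 h at 37 °C in dark, formazan dissolved in DMSO, read at 550 nm. Triplicate; 0.5% DMSO control.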

For data set [6], the system named is MCF7. Kind of data set: Selectivity index, ratio of IC50 for HUVEC to IC50 for human MCF7 cells. The essentials:
(§3)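 Selectivity index: IC50 in the named nontransformed line divided by IC50 in MCF-7 cells.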

For data set [7], the system named is HeLa. Kind of data set: Antiproliferative activity against human HeLa cells assessed as cell proliferation at 1 uM after 24 hrs by MTT assay relative to control. The class given is functional. The settings on record: read-out: Activity. Put shortly:
(§4)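 HeLa and HCT116/chr3 cells grown at 37 °C, 5% CO2 in D-MEM with 10% fetal calf serum (HCT116/chr3 medium plus 500 μg/mL G418). Seeded 1 × 10^3 cells/well, treated 24 h later for 24 h from 10 mM DMSO stock; 1% DMSO solvent control. Quadruplicate, repeated three times; given as % of control ± SD.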
(Tetrazolium dyes change colour on reduction, which living cells bring about.)

The test system of a further data set is A10. Kind of data set: Growth inhibition of rat A10 cells. The class given is cell-based. The essentials:
(§5)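 Human aortic smooth muscle, PtK2 kidney epithelial, rat A10 aortic smooth muscle and HUVEC lines grown as the supplier recommends, under 5% CO2.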

The subject of data set [8] is M14. The data set is described as follows: Cytotoxicity against human M14 cells assessed as effect on cell morphology at 300 nM after 48 hrs by time-lapse microscopy. The class given is functional, cell-based. Put shortly: (§6)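 Morphology of HEK and M14 cells followed by time-lapse microscopy in 96-well plates at 37 °C, 5% CO2, with images captured every hour over 48 h.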

Data set [9] can be described thus: Growth inhibition of Potorous tridactylus PtK2 cells. The class given is cell-based. The essentials: as §5
Data set [10] relates to U-937. Kind of data set: Cytotoxicity against human U937 cells at 10 to 200 nM by MTT assay. The settings on record: TDE = time-dependent effect. The class given is functional, cell-based. Put shortly:
as §2

Data set [11] concerns MCF7. The data set is described as follows: Selectivity index, ratio of IC50 for Potorous tridactylus PtK2 cells to IC50 for human MCF7 cells. The class given is functional. The essentials: as §3
Data set [12] relates to HEK293. Kind of data set: Cytotoxicity against HEK293 cells assessed as effect on cell morphology at 300 nM after 48 hrs by time-lapse microscopy. The class given is cell-based. To be noted: human, hek293, 48 h, 0.3 µM. The essentials:
as §6

Data set [13] relates to M14. The data set is described as follows: Cytotoxicity against human M14 cells after 48 hrs by MTT assay. The class given is functional, cell-based. To be noted: for IC50: M14, 48 h. The essentials:
as §2

Data set [14] concerns HEK293. Kind of data set: Cytotoxicity against HEK293 cells after 48 hrs by MTT assay. To be noted: for Activity: human, hek293, 48 h. The class given is cell-based, Homo sapiens. Put shortly:
as §2

The next data set deals with HUVEC. The data set is described as follows: Growth inhibition of HUVEC. The class given is cell-based. The settings on record: Homo sapiens. The essentials: as §5
Data set [15] concerns HCT-116. Kind of data set: Antiproliferative activity against human HCT116 cells expressing mismatch repair gene MLH1 complemented with chromosome 3 assessed as cell proliferation at 0.5 uM after 24 hrs by MTT assay relative to control. The class given is functional. To be noted: HCT-116, 24 h, read-out: Activity. The essentials: as §4
Data set [16] is described as follows: Growth inhibition of mouse J774.1 cells at 300 nM after 48 hrs by MTT assay relative to control. The class given is cell-based. The settings on record: read-out: GI.
A short description of data set [17]: Growth inhibition of HSMC. The class given is cell-based. The settings on record: Homo sapiens. Put shortly:
as §5

For the next data set, the species on record is Homo sapiens. Kind of data set: Selectivity index, ratio of IC50 for HSMC to IC50 for human MCF7. Put shortly: as §3
The subject of data set [18] is HeLa. The data set is described as follows: Antiproliferative activity against human HeLa cells assessed as cell proliferation at 0.5 uM after 24 hrs by MTT assay relative to control. The class given is functional. The settings on record: read-out: Activity. The essentials:
as §4

For data set [19], the system named is U-937. Kind of data set: Cytotoxicity against human U937 cells after 48 hrs by MTT assay. The class given is functional, cell-based. The settings on record: for IC50: U-937, 48 h. The essentials: as §2
For data set [20], the system named is HCT-116. Kind of data set: Antiproliferative activity against human HCT116 cells expressing mismatch repair gene MLH1 complemented with chromosome 3 assessed as cell proliferation at 1 uM after 24 hrs by MTT assay relative to control. The class given is functional. To be noted: HCT-116, 24 h, read-out: Activity. Put shortly: as §4
For the next data set, the species on record is Bos taurus. The data set is described as follows: Inhibition of [3H]colchicine binding to bovine tubulin at 5 uM after 10 mins by DEAE-cellulose filter method.
The test system of data set [21] is M14. The data set is described as follows: Cytotoxicity against human M14 cells at 10 to 200 nM by MTT assay. The settings on record: TDE = time-dependent effect. The class given is functional, cell-based. Put shortly:
as §2

Data set [22] concerns MCF7. The data set is described as follows: Selectivity index, ratio of IC50 for rat A10 cells to IC50 for human MCF7 cells. The class given is functional. The essentials: as §3

As a reminder, the IC50 is the midpoint of a concentration-inhibition curve. In the case of `COc1cc(Cn2cccc2C(=O)O)cc(OC)c1OC`, the figures for the half-maximal inhibitory concentration (IC50) (in data set [1]; in the data set on MCF7 [4]) were over 40 µM and over 2.5 µM, respectively. In addition, the values for the Activity entry with Saccharomyces cerevisiae [2] and in the data set with Saccharomyces cerevisiae [3] were “Toxic” and “Non-toxic”, respectively.
For `COc1cc(Sc2c[nH]c3ccc(Br)cc23)cc(OC)c1OC`, the Activity entry in the data set on HEK293 [5] is “tde”; in the data set with U-937 [10], “tde”; with Saccharomyces cerevisiae [2], “Toxic”; with HEK293 [12], “Toxic”; in the data set on M14 [13] it was “Dose-dependent effect”; in the data set with Saccharomyces cerevisiae [3], “Non-toxic”. Also, the Activity entry in the data set on HEK293 [14] was “Dose-dependent effect”; in the data set with U-937 [19], “Dose-dependent effect”; in the data set on M14 [21] it was “tde”. In addition, the “Ratio IC50” value in the data set on MCF7 [6] is 9.3; in the data set with MCF7 [11], 5.3; in the data set listed under Homo sapiens, 7; with MCF7 [22], 4.9. The figures for the growth at 1 µM with HeLa [7] and in the data set with HCT-116 [20] were 56% and 60%, respectively. The IC50 with A10 amounted to 0.21 µM; in data set [9], 0.23 µM; in data set [1], 1.6 µM; in the data set on M14 [13] it was 0.194 µM; with MCF7 [4], 0.043 µM; in the data set with HUVEC, 0.4 µM. Moreover, the IC50 in data set [17] was 0.3 µM; in the data set with U-937 [19], 0.1 µM. Further, the result in the data set with M14 [8] was Active. Also, the growth at 0.5 µM in the data set with HCT-116 [15] came out at 60%; in the data set on HeLa [18] it was 47%. The inhibition at 48 h, 0.3 µM in [16] worked out at 20%. Moreover, in the data set filed under Bos taurus, the inhibition turned out to be 65%.
Turning to `COC(=O)c1[nH]c2ccc(OC)cc2c1Cc1cc(OC)c(OC)c(OC)c1`, the Activity result in the data set with HEK293 [5] was “tde”; with U-937 [10], “tde”; in the data set with HEK293 [12], “Toxic”; in the data set with M14 [13], “Dose-dependent effect”; in the data set with HEK293 [14], “Dose-dependent effect”; in the data set with U-937 [19] it was “Dose-dependent effect”. Also, the Activity result in the data set with M14 [21] is “tde”. Also, the “Ratio IC50” value with MCF7 [6] amounted to 5.2; with MCF7 [11] it was 5.8; in the data set filed under Homo sapiens, 2.1; with MCF7 [22], 3.9. The growth at 1 µM in the data set on HeLa [7] came out at 51%; with HCT-116 [20], 69%. Further, the IC50 in the data set with A10 amounted to 0.13 µM; in [9], 0.19 µM; in data set [1] it was 1.4 µM; with M14 [13], 0.137 µM; in the data set on HEK293 [14] (Homo sapiens, HEK293, 48 h), 0.181 µM; in the data set on MCF7 [4] it was 0.033 µM. Moreover, the results for the IC50 (with HUVEC; in data set [17]; in the data set on U-937 [19]) were 0.17 µM, 0.07 µM and 0.189 µM, respectively. Besides, in the data set on M14 [8], the outcome was Active. Besides, the growth at 0.5 µM worked out at 69% in the data set on HCT-116 [15] and 52% with HeLa [18]. In data set [16], the inhibition at 48 h, 0.3 µM was determined as 20%. The compound also registered an inhibition in the data set listed under Bos taurus of 59%.
